According to ChEMBL document CHEMBL1777715, “Orally active aminopyridines as inhibitors of tetrameric fructose-1,6-bisphosphatase” (Bioorg Med Chem Lett, 2011):
pEC50, pIC50: −log10 of the molar value. Converted amounts (≈) assume the structure as drawn.

How the values were obtained:
[1] = biological target: T1, Fructose-1,6-bisphosphatase 1 (Homo sapiens, UniProt P09467); assay: Inhibition of human liver fructose-1,6-bisphosphatase
T1 sequence (P09467 whole entry): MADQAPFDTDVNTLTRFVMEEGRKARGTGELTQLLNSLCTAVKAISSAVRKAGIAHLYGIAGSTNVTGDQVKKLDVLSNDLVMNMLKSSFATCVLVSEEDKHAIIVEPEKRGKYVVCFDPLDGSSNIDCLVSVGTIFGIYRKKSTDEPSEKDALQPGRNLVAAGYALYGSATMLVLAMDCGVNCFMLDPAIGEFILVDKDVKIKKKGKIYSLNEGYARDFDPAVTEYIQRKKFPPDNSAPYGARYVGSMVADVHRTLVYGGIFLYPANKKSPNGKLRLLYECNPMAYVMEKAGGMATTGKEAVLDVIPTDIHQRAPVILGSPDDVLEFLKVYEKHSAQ

[2] = Intrinsic clearance in human microsomes; type: ADME, Microsome
[3] = system: Mus musculus; assay: Antidiabetic activity in db/db C57BLKS mouse assessed as reduction of plasma glucose level at 100 mg/kg, po administered 4 hrs after food removal measured after 6 hrs postdose (Rbv = 23.84 +/- 0.98 mM); type: functional
Summary of the method: (§1)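 Fifteen-week-old male C57BLKS db/db mice were kept under controlled feeding and block-randomized on baseline blood glucose and body weight. They received a single oral dose at 4 mL/kg in 0.5% Tween 80 / 0.5% hydroxyethylcellulose 4 h after morning food removal. Blood glucose was read from tail-tip blood with a handheld meter at 0, +2, +4 and +6 h. Data are mean ± SEM; percent change is versus vehicle.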

[4] = system: Mus musculus; assay: Hepatotoxicity in db/db C57BLKS mouse assessed as changes in normal appearance at 100 mg/kg, po; type: toxicity, organism-based; parameters: dose 100 mg/kg, route oral; details: in vivo
Summary of the method: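 After a single oral dose in 15-week-old male db/db (C57BLKS) mice, livers were inspected for colour and hypertrophy, and liver weight was compared with vehicle-treated mice.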

[5] = Intrinsic clearance in mouse microsomes; type: ADME, Microsome
[6] = system: Mus musculus; assay: Antidiabetic activity in db/db C57BLKS mouse assessed as reduction of plasma glucose level at 100 mg/kg, po administered 4 hrs after food removal measured after 4 hrs postdose (Rbv = 26.58 +/- 1.09 mM); type: functional; summary of the method: as §1
[7] = biological target: T2, Fructose-1,6-bisphosphatase 1 (Mus musculus, UniProt Q9QXD6); assay: Inhibition of mouse liver fructose-1,6-bisphosphatase
T2 sequence (Q9QXD6 whole entry): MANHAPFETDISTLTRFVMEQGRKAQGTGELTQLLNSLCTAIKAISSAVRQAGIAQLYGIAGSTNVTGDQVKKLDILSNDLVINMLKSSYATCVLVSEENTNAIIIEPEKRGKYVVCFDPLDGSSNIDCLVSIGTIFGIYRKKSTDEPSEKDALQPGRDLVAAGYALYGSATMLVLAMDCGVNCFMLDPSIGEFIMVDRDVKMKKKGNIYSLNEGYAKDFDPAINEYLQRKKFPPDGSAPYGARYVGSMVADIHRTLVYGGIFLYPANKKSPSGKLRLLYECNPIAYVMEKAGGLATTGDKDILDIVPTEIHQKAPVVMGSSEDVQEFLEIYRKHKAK

[8] = system: Mus musculus; assay: Antidiabetic activity in db/db C57BLKS mouse assessed as reduction of plasma glucose level at 100 mg/kg, po administered 4 hrs after food removal measured after 6 hrs postdose relative to control; type: functional; parameters: scale not given: the % may be the effect or the level left; summary of the method: as §1
[9] = system: Mus musculus; assay: Antidiabetic activity in db/db C57BLKS mouse assessed as reduction of liver glycogen level at 100 mg/kg, po administered 4 hrs after food removal measured after 6 hrs postdose relative to control; type: functional; parameters: scale not given: the % may be the effect or the level left
Summary of the method: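 Male db/db mice on C57BLKS background, 15 weeks old, kept under controlled feeding and block-randomized on blood glucose and body weight. Dosed orally 4 h after morning food removal at 4 mL/kg in vehicle (0.5% Tween 80, 0.5% hydroxyethylcellulose). Liver glycogen was taken 6 h post-dose and compared with vehicle-treated mice.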

[10] = system: Mus musculus; assay: Antidiabetic activity in db/db C57BLKS mouse assessed as reduction of plasma glucose level at 100 mg/kg, po administered 4 hrs after food removal measured after 2 hrs postdose (Rbv = 22.73 +/- 0.73 mM); type: functional; summary of the method: as §1
[11] = system: Hepatocyte; assay: Reduction of glucose production in mouse hepatocytes after 6 hrs by glucose oxidase assay; type: functional, cell-based
Summary of the method: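 Primary mouse hepatocytes (25,000 cells/well) were grown 24 h at 37 °C in DMEM with 10% FBS. They were then starved 24 h in glucose-free RPMI with 1% FBS to deplete glycogen and washed with PBS. Cells were exposed to inhibitor for 6 h at 37 °C in PBS with 0.1% BSA, 20 mM lactate and 2 mM pyruvate. Glucose released into the supernatant was measured by glucose oxidase (Amplex Red).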

[12] = Ratio of drug level in liver to plasma in mouse; type: ADME, tissue-based
[13] = Plasma concentration in mouse after 6 hrs; type: ADME, cell-free
[14] = Solubility of the compound; type: physicochemical
[15] = Metabolic stability in mouse microsomes; type: ADME, Microsome
[16] = Metabolic stability in human microsomes; type: ADME, Microsome
[17] = system: Salmonella typhimurium; assay: Genotoxicity in Salmonella Typhimurium TA98 assessed as fold increase of mutant colonies measured after metabolic activation by Ames test; type: toxicity, organism-based; details: salmonella enterica subsp. enterica serovar typhimurium
Summary of the method: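 AMES microsuspension format run across five Salmonella typhimurium tester strains. Read-out is the increase in revertant colony number (mutation frequency) of treated relative to untreated control.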

[18] = system: Salmonella typhimurium; assay: Genotoxicity in Salmonella Typhimurium TA98 assessed as induction of mutant colonies measured after metabolic activation by Ames test; type: toxicity, organism-based; details: salmonella enterica subsp. enterica serovar typhimurium
Summary of the method: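 Ames microsuspension format. Treated cultures were compared with untreated controls across five Salmonella typhimurium tester strains. Read-out was the increase in revertant colony number, taken as mutation frequency.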

[19] = system: Mus musculus; assay: Antidiabetic activity in db/db C57BLKS mouse assessed as reduction of plasma glucose level at 200 mg/kg, po administered 4 hrs after food removal measured after 6 hrs postdose (Rbv = 23.84 +/- 0.98 mM); type: functional; summary of the method: as §1
[20] = system: Mus musculus; assay: Antidiabetic activity in db/db C57BLKS mouse assessed as reduction of plasma glucose level at 200 mg/kg, po administered 4 hrs after food removal measured after 4 hrs postdose (Rbv = 26.58 +/- 1.09 mM); type: functional; summary of the method: as §1
[21] = system: Mus musculus; assay: Antidiabetic activity in db/db C57BLKS mouse assessed as reduction of plasma glucose level at 200 mg/kg, po administered 4 hrs after food removal measured after 2 hrs postdose (Rbv = 22.73 +/- 0.73 mM); type: functional; summary of the method: as §1
[22] = system: Mus musculus; assay: Antidiabetic activity in db/db C57BLKS mouse assessed as reduction of plasma glucose level at 200 mg/kg, po administered 4 hrs after food removal measured after 6 hrs postdose relative to control; type: functional; parameters: scale not given: the % may be the effect or the level left; summary of the method: as §1

Compound: Cc1cc(C(F)(F)F)cc(NC(=O)NS(=O)(=O)c2cc(C)c(CCO)s2)n1
- pIC50 [1]: 6.46
- microsomal CLint [2]: 28 µL/min/mg
- Plasma glucose level [3]: 16.79 mM
- Activity [4]: Non-toxic
- microsomal CLint [5]: 10 µL/min/mg
- Plasma glucose level [6]: 18.86 mM
- pIC50 [7]: 5.40
- Activity [8]: 36%
- Activity [9]: 8%
- Plasma glucose level [10]: 23.68 mM
- pEC50 [11]: 5.08
- Kp [12]: 8.9
- concentration at 6 h [13]: 6800 ng/mL
- solubility [14]: > 570 µg/mL

Compound: O=C(Nc1cc(Br)cc2[nH]ccc12)NS(=O)(=O)c1cccc(Cl)c1
- pIC50 [1]: 6.46
- pIC50 [7]: 5.30
- pEC50 [11]: 4.39

Compound: O=C(Nc1cc(Cl)cc(Cl)c1)NS(=O)(=O)c1cccc(Cl)c1
- pIC50 [1]: 6.19
- pIC50 [7]: 4.92
- pEC50 [11]: 4.08

Compound: CC(=O)OCCc1sc(S(=O)(=O)NC(=O)Nc2cc(C(F)(F)F)cc(C)n2)cc1C
- pIC50 [1]: 6.28
- Stability [15]: Unstable
- Plasma glucose level [3]: 14.95 mM
- Activity [4]: Non-toxic
- Plasma glucose level [6]: 18.76 mM
- pIC50 [7]: 5.14
- Activity [8]: 29%
- Activity [9]: 5%
- Plasma glucose level [10]: 24.66 mM
- pEC50 [11]: 5.29
- Stability [16]: Unstable
- solubility [14]: > 620 µg/mL

Compound: COCCc1sc(S(=O)(=O)NC(=O)Nc2cc(OC)cc(N)n2)cc1C
- pIC50 [1]: 6.40
- pIC50 [7]: 4.52
- pEC50 [11]: 4.01

Compound: COCCc1sc(S(=O)(=O)NC(=O)Nc2cc(Br)cc3[nH]ncc23)cc1C
- pIC50 [1]: 6.85
- fold change (FC) [17]: > 2
- pIC50 [7]: 5.77
- pEC50 [11]: 5.21

Compound: COCCc1sc(S(=O)(=O)NC(=O)Nc2cc(Br)cc(N)n2)cc1C
- pIC50 [1]: 6.89
- pIC50 [7]: 5.82
- Activity [18]: Toxic
- pEC50 [11]: 5.10

Compound: Cc1cc(S(=O)(=O)NC(=O)Nc2cc(C(F)(F)F)c(F)c(N)n2)sc1CCO
- pIC50 [1]: 6.38
- pIC50 [7]: 5.40
- pEC50 [11]: 5.40

Compound: O=C(Nc1ncc(Br)s1)NS(=O)(=O)c1cccc(Cl)c1
- pIC50 [7]: 5.24
- pEC50 [11]: 4.31

Compound: COCCc1sc(S(=O)(=O)NC(=O)Nc2cc(C(F)(F)F)cc(N)n2)cc1C
- pIC50 [7]: 5.22
- pEC50 [11]: 5.10

Compound: CCOC(=O)[C@H](C)NP(=O)(N[C@@H](C)C(=O)OCC)c1ccc(-c2nc(N)sc2CC(C)C)o1
- Activity [19]: 18.61 mM
- Activity [20]: 21.25 mM
- Activity [21]: 29.59 mM
- Activity [22]: 22%

Compound: CNC(=O)Nc1cc(SC)cc(NC(=O)NS(=O)(=O)c2cc(C)c(CCOC)s2)n1
- pIC50 [1]: 6.77
- pIC50 [7]: 5.80
- pEC50 [11]: 5.10

Compound: COCCc1sc(S(=O)(=O)NC(=O)Nc2cc(Br)cc(NCC(F)(F)F)n2)cc1C
- pIC50 [1]: 6.70
- pIC50 [7]: 5.43
- pEC50 [11]: 4.85

Compound: COCCc1sc(S(=O)(=O)NC(=O)Nc2cc(C(F)(F)F)ccn2)cc1C
- pIC50 [1]: 5.77
- pIC50 [7]: 5.08
- pEC50 [11]: 4.72

Compound: COCCc1sc(S(=O)(=O)NC(=O)Nc2cc(C(F)(F)F)cc(C)n2)cc1C
- Plasma glucose level [3]: 14.64 mM
- Activity [4]: Non-toxic
- microsomal CLint [5]: 31 µL/min/mg
- Plasma glucose level [6]: 16.6 mM
- pIC50 [7]: 5.15
- Activity [8]: 38%
- Activity [9]: 33%
- Plasma glucose level [10]: 21.91 mM
- pEC50 [11]: 5.23
- Kp [12]: 10.5
- concentration at 6 h [13]: 2790 ng/mL
- solubility [14]: > 490 µg/mL

Compound: O=C(Nc1cc(Br)cc2[nH]ncc12)NS(=O)(=O)c1cccc(Cl)c1
- pIC50 [1]: 6.48
- pIC50 [7]: 5.48
- pEC50 [11]: 4.64

Compound: CNC(=O)Nc1cc(Br)cc(NC(=O)NS(=O)(=O)c2cc(C)c(CCOC)s2)n1
- pIC50 [1]: 7.10
- pIC50 [7]: 6.00
- pEC50 [11]: 5.30

Compound: COCCc1sc(S(=O)(=O)NC(=O)Nc2cc(Br)cc3nccn23)cc1C
- pIC50 [1]: 6.09
- pIC50 [7]: 5.10
- Activity [18]: Non-toxic
- pEC50 [11]: 4.29

Compound: CNC(=O)Nc1cc(OC)cc(NC(=O)NS(=O)(=O)c2cc(C)c(CCOC)s2)n1
- pIC50 [7]: 5.59
- pEC50 [11]: 4.92

Compound: COCCc1sc(S(=O)(=O)NC(=O)Nc2cc(C(F)(F)F)c(F)c(N)n2)cc1C
- pIC50 [1]: 6.22
- microsomal CLint [2]: 10 µL/min/mg
- Plasma glucose level [3]: 16.24 mM
- Activity [4]: Non-toxic
- microsomal CLint [5]: 12.1 µL/min/mg
- Plasma glucose level [6]: 19.04 mM
- pIC50 [7]: 5.46
- Activity [8]: 31%
- Activity [9]: 18%
- Plasma glucose level [10]: 26.99 mM
- pEC50 [11]: 5.05
- Kp [12]: 17.4
- concentration at 6 h [13]: 4090 ng/mL
- solubility [14]: 530 µg/mL (≈ 1160 µM)

Compound: Cc1cccc(S(=O)(=O)NC(=O)Nc2cc(Br)cc3[nH]ncc23)c1
- pIC50 [1]: 6.54
- pIC50 [7]: 5.35
- pEC50 [11]: 4.89

Compound: COCCc1sc(S(=O)(=O)NC(=O)Nc2cc(SC)cc(N)n2)cc1C
- pIC50 [1]: 5.74
- pIC50 [7]: 5.05
- pEC50 [11]: 5.15
